DENV2 CPE rescue – DENV2-induced cell death inhibition; DENV2-infected cells, cytopathic effect rescue, plate reader; CPE inhibition, % at 9.99 µM; actives 1.7% (n = 350,000); AID 651640; in the data active = CPE inhibition above about 20%, passing the limit was not always enough; inconclusive = no clear call, values can overlap the other calls; tested in BHK-21 cells;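 note: 0% = median of neutral control wells and 100% = median of positive control wells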
miR122 inh – blocks miR-122 activity in Huh7 sensor cells; Huh7 miR-122 Renilla luciferase sensor, 48 h; neutral wells = 0, positive control = 100; activation (reporter increase), % at 12.5 µM; actives 0.3% (n = 340,000); AID 602342;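 active = mean replicate activation score at least 90 and every replicate individually at or above 90; inconclusive = only one of the two criteria met; inactive = neither criterion met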;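 note: higher luciferase means less miR-122 activity so hits act as miR-122 inhibitors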
rRNA inh HTS – inhibitors of bacterial rRNA selective over humanized ribosomes; E. coli WT GFP vs humanized-ribosome RFP mutants, fluorescence, 24 h; stronger effect = lower value; DMSO median 0, no signal -100; GFP signal change (wild-type ribosome), % (concentration not given with the values); actives 1.6% (n = 350,000); AID 720706;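 active = significant combined selectivity score with lowered wild-type GFP, culture density cut under 30%, mutant RFP and density less affected; inactive = any of these conditions unmet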
E-selectin induc – E-selectin induction on HUVECs. P16581. HUVEC E-selectin immunofluorescence imaging; normalized: neutral wells 0, TNF-alpha wells 100. activation, % at 7.58 µM. actives 0.37% (n = 260,000). AID 686992;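 active = mean E-selectin-positive cell signal at least 10% of the positive control, reached in at least 60% of replicates, without over 20% cell loss; inconclusive = no rule given, readout overlaps actives, possibly toxicity-flagged; inactive = the rest, including those meeting only one limit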
Target sequence (P16581 whole entry, looked up): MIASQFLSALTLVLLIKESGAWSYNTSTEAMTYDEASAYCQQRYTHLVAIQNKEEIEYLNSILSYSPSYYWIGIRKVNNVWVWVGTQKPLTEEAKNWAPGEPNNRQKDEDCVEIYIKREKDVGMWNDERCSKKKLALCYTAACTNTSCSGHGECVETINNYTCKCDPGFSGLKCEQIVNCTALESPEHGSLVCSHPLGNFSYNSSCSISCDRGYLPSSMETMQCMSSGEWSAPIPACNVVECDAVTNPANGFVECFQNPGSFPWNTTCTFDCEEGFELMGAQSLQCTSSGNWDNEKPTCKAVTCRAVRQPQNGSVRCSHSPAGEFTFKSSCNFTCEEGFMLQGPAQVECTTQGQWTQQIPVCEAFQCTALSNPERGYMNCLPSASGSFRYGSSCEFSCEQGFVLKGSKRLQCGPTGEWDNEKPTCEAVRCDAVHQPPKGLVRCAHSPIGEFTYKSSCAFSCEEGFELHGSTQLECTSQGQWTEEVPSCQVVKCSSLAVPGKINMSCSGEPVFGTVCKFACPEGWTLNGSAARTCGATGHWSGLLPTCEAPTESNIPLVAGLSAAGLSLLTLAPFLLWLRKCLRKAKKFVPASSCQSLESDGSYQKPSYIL
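System: HUVEC / Compound: single concentration / Signal: immunofluorescence imaging / Read-out: percent E-selectin-positive cells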
Cneo AK release – Cryptococcus neoformans lysis via adenylate kinase release. C. neoformans lysis, adenylate kinase release luminescence, 4 h; normalised: neutral wells 0, clomiphene wells 100. lysis activity, % at 15 µM. actives 0.2% (n = 360,000). AID 651654;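 active = mean lysis activity across replicates of at least 80%, whatever share of replicates individually reach that level; inactive = mean lysis activity below 80%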
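read-out = cell lysis signal | test system = log-phase Cryptococcus neoformans yeast cells | input = cells at 5 × 10^6 per mL | medium = fresh YPD growth medium | signal = luminescent adenylate kinase detection reagent | timing = 4 h at 37 °C static, read 1 h later | dosing = single dose | controls = Clomiphene as positive lysis control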
* hit, by the source's call; ? = inconclusive; / = no result shown; [ ] = remark or other dose. In the library only some 3.1% were active in any assay of this set; here they are far more common.

SMILES | DENV2 CPE rescue | miR122 inh | rRNA inh HTS | E-selectin induc | Cneo AK release
CCCNC(=O)N1CC2(CN(C)C2)c2c([nH]c3cc(OC)ccc23)[C@@H]1CO | 5 | / | 2 | 0 | /
COCCNC(=S)N1CCN(S(=O)(=O)c2ccc(Cl)s2)CC1 | 45* | 0 | -1 | / | 0
C[C@@H]1CN([C@@H](C)CO)C(=O)c2cc(NS(=O)(=O)c3cccs3)ccc2O[C@@H](C)CCCCO[C@@H]1CN(C)S(=O)(=O)c1cn(C)cn1 | 34* | 0[16.7 µM] | 1 | 0 | 0
NS(=O)(=O)c1ccc(CCNC(=O)/C=C/c2ccc([N+](=O)[O-])cc2)cc1 | -5 | / | -18* | / | /
O=C(CN1CCOCC1)NCC[C@H]1CC[C@@H](NC(=O)Nc2ccc(F)cc2)[C@H](CO)O1 | 4 | / | 5 | -2 | 1
C[C@H](CO)N1C[C@H](C)[C@H](CN(C)Cc2ccccc2F)Oc2cc(C3=CCCCC3)ccc2S1(=O)=O | 7 | / | -1 | / | 3
CC1CCN(CC(=O)N2CCN(c3ccccc3)CC2)CC1 | 17 | / | 7 | 0 | -3
COc1ccc(NC(=O)N[C@H]2CC[C@@H](CCNC(=O)c3cc(Cl)cc(Cl)c3)O[C@@H]2CO)cc1 | 0 | / | 2 | 0 | -5
C[C@H](CO)N1C[C@H](C)[C@H](CN(C)CC2CC2)Oc2ccc(NC(=O)c3ccncc3)cc2CC1=O | -5 | -6[16.7 µM] | 4 | 0 | -5
COc1ccc(NC(=O)N2CCCCN3[C@H](CO)[C@@H](c4ccc(C#Cc5ccccn5)cc4)[C@H]3C2)cc1 | / | / | 5 | / | /
O=C(COC(=O)CN1C(=O)C2CCCCC2C1=O)Nc1ccc(S(=O)(=O)N2CCOCC2)cc1 (centres undefined) | -1 | -9 | 2 | 2 | -1
NS(=O)(=O)c1ccc(N/C=C\C(=O)c2cccc3ccccc23)cc1 | / | / | / | 2 | /
C[C@H]1CCCCO[C@@H](CN(C)C(=O)NC2CCCCC2)[C@@H](C)CN([C@@H](C)CO)C(=O)c2cc(NC(=O)c3ccccc3)ccc2O1 | -7 | 3[16.7 µM] | -4 | 0 | -2
CN1CCN(C2CCN(c3ccc(Nc4nnc(Cl)c(Nc5ccccc5S(C)(=O)=O)n4)c(OC(CF)CF)c3)CC2)CC1 | 37* | -1 | -2 | 1 | 4
CCCN(C)C[C@@H]1OCCCC[C@H](C)Oc2ccc(NC(=O)Cc3ccccc3)cc2C(=O)N([C@@H](C)CO)C[C@@H]1C | 35* | -2[16.7 µM] | 2 | 0 | 3
CCCC(=O)Nc1ccc2c(c1)C(=O)N(C)[C@@H]1CC[C@@H](CC(=O)NCc3ccccc3)O[C@H]1CO2 | 8 | 1[16.7 µM] | 1 | 0 | -7
COc1ccc2c3c([nH]c2c1)[C@H](CO)N(C(C)=O)CC31CCN(C(=O)c2cccc(F)c2)CC1 | -2 | / | 0 | 0 | /
C[C@@H]1CN([C@H](C)CO)C(=O)c2cc(NS(=O)(=O)c3ccc(F)cc3)ccc2O[C@@H](C)CCCCO[C@@H]1CN(C)S(C)(=O)=O | 11 | 5[16.7 µM] | 3 | 44* | -3
CCOc1ccccc1-c1nnc(CS(=O)(=O)c2ccccc2)o1 | 53* | 7 | -3 | / | 2
Cn1cc([N+](=O)[O-])c(C(=O)Nc2ccc(C3CCCCC3)cc2)n1 | 9 | / | -3 | / | /
Cc1ccc(S(=O)(=O)Nc2ccc3c(c2)C(=O)N([C@H](C)CO)C[C@@H](C)[C@H](CN(C)C(=O)Nc2ccccc2)OCCCC[C@H](C)O3)cc1 | / | / | -1 | 0 | /
CN1CC(c2ccccc2)C2(SC(=S)N(Cc3ccco3)C2=O)C12C(=O)Nc1ccccc12 (centres undefined) | / | -2 | / | / | -1
C[C@H]1CN([C@@H](C)CO)C(=O)Cc2cc(NC(=O)CCN3CCOCC3)ccc2O[C@H]1CN(C)S(=O)(=O)c1ccc(F)cc1 | -7 | -4[16.7 µM] | 2 | 0 | -1
O=C(NCCc1cccs1)c1ccc(CS(=O)Cc2ccc(Cl)cc2)o1 (centres undefined) | -3 | / | -24* | 11 | -1
COCCn1c(C)cc(C(=O)COC(=O)c2ccc(Br)o2)c1C | 2 | / | 5 | / | /
SMILES | DENV2 CPE rescue | miR122 inh | rRNA inh HTS | E-selectin induc | Cneo AK release
O=C(C[C@@H]1CC[C@@H]2[C@H](COC[C@H](O)CN2C(=O)Nc2cccc(F)c2)O1)NCc1ccccc1Cl | 4 | -2[16.7 µM] | -21 | 0 | -2
COc1ccc(NC(=O)N(C)C[C@@H]2Oc3cc(-c4cccc(C(=O)N(C)C)c4)ccc3S(=O)(=O)N([C@@H](C)CO)C[C@@H]2C)cc1 | -2 | 7[16.7 µM] | -3 | 0 | 12
Cc1ccc(S(=O)(=O)NCC[C@@H]2CC[C@H](NC(=O)CCN3CCCCC3)[C@H](CO)O2)cc1 | 73* | / | 5 | 0 | -4
CO[C@@H](CN(C)Cc1cc(F)ccc1F)[C@@H](C)CN(C(=O)Nc1ccc(C(F)(F)F)cc1)[C@@H](C)CO | ? | / | / | / | 3
C/C=C/c1ccc([C@@H]2[C@H](CO)N(C(=O)c3cnccn3)C23CN(C(=O)C2CCC2)C3)cc1 | 14 | / | -1 | 0 | /
COc1ccc(C(C)(C)C)cc1NS(=O)(=O)c1cccc2cccnc12 | -1 | 117* | -17 | 0 | -2
O=[N+]([O-])c1ccc(Cl)cc1N/N=C/c1ccncc1 | 8 | 2 | 9 | 0 | 1
Cc1cc2oc3ccc(NCCCN4CCOCC4)cc3c(=O)c2cc1C | 37* | / | 9 | 0 | 3
CC(=O)N1[C@@H](CO)[C@@H](c2ccccc2)C12CN(Cc1nccs1)C2 | 4 | / | 2 | 0 | /
CO[C@H]1CN(C)C(=O)c2cc(NC(=O)C3CCCC3)ccc2OC[C@@H](C)N(C(C)=O)C[C@@H]1C | / | 10[16.7 µM] | -2 | 0 | -3
Cc1cc(NC(=O)CCC(=O)N(c2ccccc2)C(C(=O)NC2CCCC2)c2ccc(F)cc2)no1 (centres undefined) | -5 | 2 | 8 | 36* | -1
C[C@@H]1CN([C@@H](C)CO)C(=O)c2cccc(NC(=O)Nc3cccc4ccccc34)c2O[C@@H]1CN(C)Cc1ccc(C(=O)Nc2ccccc2N)cc1 | 10 | / | -8 | 2 | /
CNC[C@H]1OCCCC[C@@H](C)Oc2ccc(NS(=O)(=O)c3ccc(Cl)cc3)cc2C(=O)N([C@@H](C)CO)C[C@H]1C | -10 | 18[16.7 µM] | 4 | 0 | 1
CCCNC(=O)N1CC2(CCN(S(=O)(=O)CC)CC2)c2c([nH]c3cc(OC)ccc23)[C@@H]1CO | 31* | / | -1 | 0 | /
COc1ccc(NC(=O)N[C@@H]2CC[C@H](CCn3cc(-c4ccc(OC)cc4)nn3)O[C@H]2CO)cc1 | -5 | / | -3 | 2 | 0
CC1(C)CC[C@]2(C(=O)O[C@@H]3O[C@H](CO)[C@@H](O)[C@H](O)[C@H]3O)CC[C@]3(C)C(=CCC4[C@@]5(C)CC[C@H](O[C@@H]6O[C@H](C(=O)O)[C@@H](O[C@H]7OC[C@@H](O)[C@@H](O)[C@@H]7O)[C@H](O)[C@H]6O)C(C)(C)C5CC[C@]43C)[C@@H]2C1 (some centres undefined) | 81* | / | 5 | 0 | -7
COc1ccc(NC(=O)Nc2ccc3c(c2)CC(=O)N([C@H](C)CO)C[C@H](C)[C@H](CN(C)C(=O)NC2CCCCC2)O3)cc1 | 29* | -8[16.7 µM] | 3 | 0 | -3
CCN1CCN(Cc2ccc(NC(=O)c3ccc(C)c(NC(=O)c4ccnnc4)c3)cc2C(F)(F)F)CC1 | 0 | / | 4 | 0 | -2

Bioassay records: PubChem BioAssay, Broad Institute
